Activity calls are given as the source filed them.
Tests used:
[1] = biological target: T1, Glucose-dependent insulinotropic receptor (Homo sapiens) (UniProt Q8TDV5); test: Agonist activity at human GPR119 by melanophore assay relative to AR231453; type: functional
T1 sequence (whole entry): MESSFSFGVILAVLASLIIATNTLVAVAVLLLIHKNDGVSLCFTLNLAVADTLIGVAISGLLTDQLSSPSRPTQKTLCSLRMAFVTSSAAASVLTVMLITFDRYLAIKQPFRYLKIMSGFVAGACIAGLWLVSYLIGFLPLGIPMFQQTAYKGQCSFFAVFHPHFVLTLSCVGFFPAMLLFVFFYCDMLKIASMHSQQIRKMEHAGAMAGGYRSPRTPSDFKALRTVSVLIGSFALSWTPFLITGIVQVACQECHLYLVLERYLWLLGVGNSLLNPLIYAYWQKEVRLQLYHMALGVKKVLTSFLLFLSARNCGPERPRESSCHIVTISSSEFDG
Summary of the method: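 Melanophores transfected with human GPR119. Apparent Emax is the curve height normalized to the positive control AR231453, which is defined as a full agonist (100% efficacy).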

[2] = biological target: T2, Glucose-dependent insulinotropic receptor (Homo sapiens, UniProt Q8TDV5); test: Agonist activity at human GPR119 by melanophore assay; type: functional
T2 sequence (Q8TDV5 whole entry): T1 sequence (whole entry)
Summary of the method: (§1)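 Agonist EC50 measured in melanophores transfected with the human or rat GPR119 receptor sequence. Values are means of multiple determinations (n).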

[3] = biological target: T3, Glucose-dependent insulinotropic receptor (Rattus norvegicus) (UniProt Q7TQN8); test: Selectivity ratio of EC50 for rat GPR119 to EC50 for human GPR119
T3 sequence (whole entry): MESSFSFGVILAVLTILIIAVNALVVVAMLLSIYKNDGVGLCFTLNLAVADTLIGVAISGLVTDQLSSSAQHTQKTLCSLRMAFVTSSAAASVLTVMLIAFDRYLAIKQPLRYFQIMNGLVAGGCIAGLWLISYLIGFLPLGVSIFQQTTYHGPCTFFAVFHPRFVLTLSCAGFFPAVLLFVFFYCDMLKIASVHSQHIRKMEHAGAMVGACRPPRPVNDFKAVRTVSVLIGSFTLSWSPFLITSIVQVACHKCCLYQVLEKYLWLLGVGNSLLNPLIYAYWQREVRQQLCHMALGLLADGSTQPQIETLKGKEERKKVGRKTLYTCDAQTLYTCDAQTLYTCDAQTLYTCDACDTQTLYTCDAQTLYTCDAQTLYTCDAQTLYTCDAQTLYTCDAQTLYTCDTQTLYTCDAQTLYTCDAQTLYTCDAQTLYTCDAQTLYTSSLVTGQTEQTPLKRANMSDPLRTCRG

[4] = biological target: T4, Glucose-dependent insulinotropic receptor (Rattus norvegicus, UniProt Q7TQN8); test: Agonist activity at rat GPR119 by melanophore assay; type: functional; summary of the method: as §1
T4 sequence (Q7TQN8 whole entry): T3 sequence (whole entry)

Rattus norvegicus [5] = test: Antidiabetic activity in ZDF rat assessed as glycated hemoglobin level at 10 mg/kg, po measured on day 1; type: functional
Summary of the method: (§2)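 Male ZDF rats, 6 weeks old, baseline weight 200–250 g, were split into 3 groups by fed body weight and blood glucose. They received vehicle (100% PEG400) or compound daily for 56 days, n = 5–7 per group. Blood glucose and HbA1c were determined on days 1, 31 and 56, and body weight gain was recorded. Results are mean ± standard error.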

[6] = Tmax in po dosed Sprague-Dawley rat; type: ADME, organism-based; conditions: in vivo
Cynomolgus monkey = test: Volume of distribution at steady state in po dosed cynomolgus monkey; type: ADME, organism-based, Macaca fascicularis; conditions: in vivo
Caco-2 = test: Apparent permeability across human Caco2 cells; type: ADME, cell-based
Rattus norvegicus [7] = test: Antidiabetic activity in po dosed Sprague-Dawley rat assessed as oral glucose tolerance; type: functional; conditions: read-out: MED
Summary of the method: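 SD rats were fasted 3–16 h, and compound was given po at −30 min after a tail-nick glucose reading. At time 0, glucose 3 g/kg po (6 ml/kg) was given. Glucometer readings were taken at 0, 30, 60 and 120 min. Each rat was used twice, one week apart.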

Rattus norvegicus [8] = test: Antidiabetic activity in ZDF rat assessed as glycated hemoglobin level at 30 mg/kg, po measured on day 31
[9] = Elimination half life in iv dosed dog; type: ADME, organism-based, Canis lupus familiaris; conditions: in vivo, read-out: beta t1/2 (converted)
Rattus norvegicus [10] = test: Antidiabetic activity in ZDF rat assessed as glycated hemoglobin level at 10 mg/kg, po measured on day 31
Rattus norvegicus [11] = test: Antidiabetic activity in ZDF rat assessed as body weight gain at 10 mg/kg, po measured on day 56; type: functional; summary of the method: as §2
[12] = Tmax in po dosed mouse; type: ADME, organism-based; conditions: in vivo
[13] = Tmax in po dosed dog; type: ADME, organism-based, Canis lupus familiaris; conditions: in vivo
Salmonella typhimurium = test: Mutagenic activity in Salmonella Typhimurium; type: toxicity, organism-based; conditions: salmonella enterica subsp. enterica serovar typhimurium
[14] = Mutagenic activity in mouse lymphoma; type: toxicity
[15] = Plasma protein binding in human; type: ADME, cell-free; conditions: read-out: PPB
Rattus norvegicus [16] = test: Antidiabetic activity in ZDF rat assessed as glycated hemoglobin level at 10 mg/kg, po measured on day 56; type: functional; summary of the method: as §2
[17] = Elimination half life in iv dosed mouse; type: ADME, organism-based; conditions: in vivo, read-out: beta t1/2 (converted)
[18] = biological target: Voltage-gated inwardly rectifying potassium channel KCNH2 (Homo sapiens, UniProt Q12809); test: Inhibition of human ERG by patch clamp assay
Sequence of Voltage-gated inwardly rectifying potassium channel KCNH2 (Q12809 whole entry): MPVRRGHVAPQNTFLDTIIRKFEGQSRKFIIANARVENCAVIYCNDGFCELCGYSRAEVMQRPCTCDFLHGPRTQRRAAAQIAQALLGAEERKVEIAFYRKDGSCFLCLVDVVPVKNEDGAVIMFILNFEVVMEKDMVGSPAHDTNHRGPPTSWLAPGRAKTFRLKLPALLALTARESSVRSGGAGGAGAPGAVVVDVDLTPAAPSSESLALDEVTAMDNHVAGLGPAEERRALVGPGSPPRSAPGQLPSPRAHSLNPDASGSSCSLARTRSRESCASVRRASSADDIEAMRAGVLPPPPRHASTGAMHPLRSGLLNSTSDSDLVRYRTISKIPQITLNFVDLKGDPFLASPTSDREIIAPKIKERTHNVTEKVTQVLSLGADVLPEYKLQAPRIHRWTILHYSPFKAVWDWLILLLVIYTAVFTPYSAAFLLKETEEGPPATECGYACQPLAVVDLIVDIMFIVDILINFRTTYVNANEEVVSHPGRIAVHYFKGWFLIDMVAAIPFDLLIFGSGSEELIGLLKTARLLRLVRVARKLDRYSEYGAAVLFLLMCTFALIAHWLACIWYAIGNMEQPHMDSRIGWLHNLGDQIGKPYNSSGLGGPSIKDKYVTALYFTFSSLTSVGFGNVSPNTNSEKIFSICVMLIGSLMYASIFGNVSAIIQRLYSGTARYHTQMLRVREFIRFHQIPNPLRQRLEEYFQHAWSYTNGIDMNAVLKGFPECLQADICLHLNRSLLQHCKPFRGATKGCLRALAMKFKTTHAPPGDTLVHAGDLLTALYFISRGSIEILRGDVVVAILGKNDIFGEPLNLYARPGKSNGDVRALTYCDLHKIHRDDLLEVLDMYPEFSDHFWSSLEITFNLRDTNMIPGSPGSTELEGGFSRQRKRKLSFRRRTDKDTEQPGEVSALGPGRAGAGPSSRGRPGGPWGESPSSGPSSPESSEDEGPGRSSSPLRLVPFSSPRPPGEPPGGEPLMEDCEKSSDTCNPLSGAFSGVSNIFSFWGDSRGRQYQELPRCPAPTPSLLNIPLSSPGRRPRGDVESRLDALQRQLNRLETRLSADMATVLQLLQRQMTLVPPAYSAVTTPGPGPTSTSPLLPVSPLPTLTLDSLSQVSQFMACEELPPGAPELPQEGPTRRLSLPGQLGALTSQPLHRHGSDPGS

Rattus norvegicus [19] = test: Volume of distribution at steady state in po dosed Sprague-Dawley rat; type: ADME, organism-based; conditions: in vivo
Rattus norvegicus [20] = test: Antidiabetic activity in ZDF rat assessed as body weight gain at 30 mg/kg, po measured on day 56; type: functional; summary of the method: as §2
[21] = Aqueous solubility of the compound; type: physicochemical; conditions: buffer
Rattus norvegicus [22] = test: Antidiabetic activity in ZDF rat assessed as glycated hemoglobin level at 30 mg/kg, po measured on day 1; type: functional; summary of the method: as §2
[23] = Oral bioavailability in dog; type: ADME, organism-based, Canis lupus familiaris; conditions: in vivo
[24] = Plasma protein binding in male rat; type: ADME, cell-free; conditions: read-out: PPB (converted)
Rattus norvegicus [25] = test: Antidiabetic activity in hyperglycemic Sprague-Dawley rat model assessed as glucose dependent insulin release at 0.08 mg/kg/min, iv; type: functional, organism-based
Summary of the method: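 Hyperglycemic clamp in male SD rats fasted overnight. After 1 h of baseline glucose and insulin sampling, vehicle or compound was infused into the jugular vein for 2 h. Glucose was clamped at 100 mg/dl for hours 1–2, then raised to 300 mg/dl for hour 3 by a 30% glucose bolus and variable infusion. Plasma insulin was followed.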

Rattus norvegicus [26] = test: Antidiabetic activity in ZDF rat assessed as glycated hemoglobin level at 30 mg/kg, po measured on day 56; type: functional; summary of the method: as §2
[27] = Plasma protein binding in male cynomolgus monkey; type: ADME, cell-free, Macaca fascicularis; conditions: read-out: PPB
[28] = Oral bioavailability in mouse; type: ADME, organism-based; conditions: in vivo
[29] = Plasma protein binding in female cynomolgus monkey; type: ADME, cell-free, Macaca fascicularis; conditions: read-out: PPB
[30] = Elimination half life in iv dosed Sprague-Dawley rat; type: ADME, organism-based; conditions: in vivo, read-out: beta t1/2 (converted)
[31] = Oral bioavailability in Sprague-Dawley rat; type: ADME, organism-based; conditions: in vivo
[32] = Elimination half life in iv dosed cynomolgus monkey; type: ADME, organism-based, Macaca fascicularis; conditions: in vivo, read-out: beta t1/2 (converted)
[33] = Tmax in po dosed cynomolgus monkey; type: ADME, organism-based, Macaca fascicularis; conditions: in vivo
Cytochrome P450 2C9 = Cytochrome P450 2C9 (Homo sapiens, UniProt P11712); test: Inhibition of CYP2C9; type: ADME
Sequence of Cytochrome P450 2C9 (P11712 whole entry): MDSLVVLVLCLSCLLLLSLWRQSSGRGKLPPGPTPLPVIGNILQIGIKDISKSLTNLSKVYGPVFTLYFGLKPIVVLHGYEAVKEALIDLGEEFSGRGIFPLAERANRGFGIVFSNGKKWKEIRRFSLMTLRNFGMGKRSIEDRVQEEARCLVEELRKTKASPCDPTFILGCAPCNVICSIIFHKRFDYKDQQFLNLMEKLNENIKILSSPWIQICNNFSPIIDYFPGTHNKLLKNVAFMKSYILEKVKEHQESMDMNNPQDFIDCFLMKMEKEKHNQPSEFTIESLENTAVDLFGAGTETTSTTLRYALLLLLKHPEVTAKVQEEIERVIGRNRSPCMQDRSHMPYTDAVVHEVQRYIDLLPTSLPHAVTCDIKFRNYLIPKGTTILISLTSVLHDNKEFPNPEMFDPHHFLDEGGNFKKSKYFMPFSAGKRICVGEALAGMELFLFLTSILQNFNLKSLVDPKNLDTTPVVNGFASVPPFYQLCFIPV
Summary of the method: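 Inhibition constant (Ki) determined in human hepatic microsomes.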

[34] = Mutagenic activity in mouse micronuclei; type: toxicity
[35] = Oral bioavailability in cynomolgus monkey; type: ADME, organism-based, Macaca fascicularis; conditions: in vivo
Mus musculus = test: Antidiabetic activity in po dosed C57/BL6 mouse assessed as oral glucose tolerance; type: functional; conditions: read-out: MED
Summary of the method: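 C57/BL6 mice were handled twice and fasted 3–16 h. Compound was given 0–30 min before the first sample. At time 0 a glucose bolus ([…] as printed, po) was given. Tail-nick glucose was read by glucometer at 0, 20, 40, 60 and 120 min.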

[36] = Plasma protein binding in female rat; type: ADME, cell-free; conditions: read-out: PPB (converted)
Rattus norvegicus [37] = test: Antidiabetic activity in ZDF rat assessed as blood glucose level at 10 mg/kg, po measured on day 56; type: functional; summary of the method: as §2
Rattus norvegicus [38] = test: Antidiabetic activity in ZDF rat assessed as blood glucose level at 30 mg/kg, po measured on day 56; type: functional; summary of the method: as §2

For `Cc1nn(-c2ccc(S(C)(=O)=O)cc2)c2ncnc(OC3CCN(C(=O)OC(C)(C)C)CC3)c12`, the Emax [1] was 103%, the EC50 [2] was 15 nM and the Ratio EC50 [3] was 3. It also gave an EC50 [4] of 42 nM.

In the case of `CS(=O)(=O)c1ccc(-n2ncc3c(OC4CCN(C(=O)OC5CCCC5)CC4)ncnc32)cc1`, the Emax [1] is reported as 80%, the EC50 [2] is reported as 14.6 nM and the Ratio EC50 [3] is reported as 1.4. It also gave an EC50 [4] of 21 nM.

For `CC(C)OC(=O)N1CCC(Oc2ncnc3c2cnn3-c2ccc(S(C)(=O)=O)cc2F)CC1`, the Activity (Rattus norvegicus [5]) was 3.5%, the Tmax [6] was ≤ 120 min and the Vdss (Cynomolgus monkey) was 0.1 L/kg. The permeability (Caco-2) was “permeable”, the minimal effective dose (Rattus norvegicus [7]) was 10 mg/kg and the Activity (Rattus norvegicus [8]) was 5.2%. For the same compound, the half-life [9] was 48 min, the Activity (Rattus norvegicus [10]) was 7.3% and the Activity (Rattus norvegicus [11]) was 224.9 g. The Tmax [12] was ≤ 120 min, the Tmax [13] was 360 min and the Activity (Salmonella typhimurium) was “Non-toxic”. The Activity [14] was “Non-toxic”, the fraction unbound [15] was ≤ 0.01 and the Activity (Rattus norvegicus [16]) was 8.2%. For the same compound, the half-life [17] was 48 min, the IC50 [18] was 3000 nM and the Vdss (Rattus norvegicus [19]) was 2.6 L/kg. For the same compound, the Activity (Rattus norvegicus [20]) was 204.2 g, the solubility [21] was “soluble” and the Activity (Rattus norvegicus [22]) was 3.4%. For the same compound, the bioavailability [23] was 22%, the fraction unbound [24] was 0.07 and the Activity (Rattus norvegicus [25]) was “Active”. For the same compound, the Activity (Rattus norvegicus [26]) was 4.7%, the fraction unbound [27] was ≤ 0.01 and the bioavailability [28] was 44%. For the same compound, the fraction unbound [29] was ≤ 0.01, the half-life [30] was 48 min and the bioavailability [31] was 44%. For the same compound, the half-life [32] was 48 min, the EC50 [4] was 33 nM and the Tmax [33] was ≤ 120 min. The Ki (Cytochrome P450 2C9) was 100 nM, the Activity [34] was “Non-toxic” and the bioavailability [35] was 44%. For the same compound, the minimal effective dose (Mus musculus) was 3 mg/kg, the fraction unbound [36] was 0.034 and the Activity (Rattus norvegicus [37]) was 359.3 mg/dL. For the same compound, the Activity (Rattus norvegicus [38]) was 105.2 mg/dL.

In the case of `CC(C)(C)OC(=O)N1CCC(Cc2ncnc3c2cnn3-c2ccc(S(C)(=O)=O)cc2)CC1`, the Emax [1] is reported as 91%, the EC50 [2] is reported as 7.3 nM and the Ratio EC50 [3] is reported as 16.4. For the same compound, the EC50 [4] was 120 nM.

For `CC(C)(C)OC(=O)N1CCC(Oc2ncnc3c2cnn3-c2ccc(S(C)(=O)=O)cc2)CC1`, the Emax [1] was 96%, the EC50 [2] was 1.1 nM and the Ratio EC50 [3] was 8.9. The EC50 [4] was 9.8 nM.

Compound `CC(C)(C)OC(=O)N1CCC(Oc2ncnc3c2cnn3-c2ccc(S(C)(=O)=O)cc2F)CC1` has an Emax [1] of 79%, an EC50 [2] of 0.9 nM and a Ratio EC50 [3] of 21.8. For the same compound, the EC50 [4] was 19.6 nM.
